Assay results taken from ChEMBL document CHEMBL1152541, “Staurosporine tethered peptide ligands that target cAMP-dependent protein kinase (PKA): optimization and selectivity profiling” (Bioorg Med Chem, 2009).
Values belong to the compound of their own block, whether it stands above or below them. *1 amine or outer side, *2 acyl side, *3 side chain or, on linkers, in order; H or OH if unused. Where a SMILES comes first, the peptide text is derived from it. Bridges are numbered along the chain shown (N, C = ends). [ ]: non-standard residue; d: D form. The star is where a group is joined. Staurosporine = CO[C@@H]1[C@H](N(C)*)C[C@H]2O[C@]1(C)n1c3ccccc3c3c4c(c5c6ccccc6n2c5c31)C(=O)NC4; Suc = O=C(CCC(=O)[*:2])[*:1]; Dap = NC[C@H](N)C(=O)O; βAla = NCCC(=O)O

What was measured:
[1] = target: ALK tyrosine kinase receptor (Homo sapiens) (UniProt Q9UM73); assay: Binding affinity to human ALK at 500 nM by cell-based competition binding assay relative to control in presence of DTT
Chain of ALK tyrosine kinase receptor (Homo sapiens) (Q9UM73 19-1620 limits assumed): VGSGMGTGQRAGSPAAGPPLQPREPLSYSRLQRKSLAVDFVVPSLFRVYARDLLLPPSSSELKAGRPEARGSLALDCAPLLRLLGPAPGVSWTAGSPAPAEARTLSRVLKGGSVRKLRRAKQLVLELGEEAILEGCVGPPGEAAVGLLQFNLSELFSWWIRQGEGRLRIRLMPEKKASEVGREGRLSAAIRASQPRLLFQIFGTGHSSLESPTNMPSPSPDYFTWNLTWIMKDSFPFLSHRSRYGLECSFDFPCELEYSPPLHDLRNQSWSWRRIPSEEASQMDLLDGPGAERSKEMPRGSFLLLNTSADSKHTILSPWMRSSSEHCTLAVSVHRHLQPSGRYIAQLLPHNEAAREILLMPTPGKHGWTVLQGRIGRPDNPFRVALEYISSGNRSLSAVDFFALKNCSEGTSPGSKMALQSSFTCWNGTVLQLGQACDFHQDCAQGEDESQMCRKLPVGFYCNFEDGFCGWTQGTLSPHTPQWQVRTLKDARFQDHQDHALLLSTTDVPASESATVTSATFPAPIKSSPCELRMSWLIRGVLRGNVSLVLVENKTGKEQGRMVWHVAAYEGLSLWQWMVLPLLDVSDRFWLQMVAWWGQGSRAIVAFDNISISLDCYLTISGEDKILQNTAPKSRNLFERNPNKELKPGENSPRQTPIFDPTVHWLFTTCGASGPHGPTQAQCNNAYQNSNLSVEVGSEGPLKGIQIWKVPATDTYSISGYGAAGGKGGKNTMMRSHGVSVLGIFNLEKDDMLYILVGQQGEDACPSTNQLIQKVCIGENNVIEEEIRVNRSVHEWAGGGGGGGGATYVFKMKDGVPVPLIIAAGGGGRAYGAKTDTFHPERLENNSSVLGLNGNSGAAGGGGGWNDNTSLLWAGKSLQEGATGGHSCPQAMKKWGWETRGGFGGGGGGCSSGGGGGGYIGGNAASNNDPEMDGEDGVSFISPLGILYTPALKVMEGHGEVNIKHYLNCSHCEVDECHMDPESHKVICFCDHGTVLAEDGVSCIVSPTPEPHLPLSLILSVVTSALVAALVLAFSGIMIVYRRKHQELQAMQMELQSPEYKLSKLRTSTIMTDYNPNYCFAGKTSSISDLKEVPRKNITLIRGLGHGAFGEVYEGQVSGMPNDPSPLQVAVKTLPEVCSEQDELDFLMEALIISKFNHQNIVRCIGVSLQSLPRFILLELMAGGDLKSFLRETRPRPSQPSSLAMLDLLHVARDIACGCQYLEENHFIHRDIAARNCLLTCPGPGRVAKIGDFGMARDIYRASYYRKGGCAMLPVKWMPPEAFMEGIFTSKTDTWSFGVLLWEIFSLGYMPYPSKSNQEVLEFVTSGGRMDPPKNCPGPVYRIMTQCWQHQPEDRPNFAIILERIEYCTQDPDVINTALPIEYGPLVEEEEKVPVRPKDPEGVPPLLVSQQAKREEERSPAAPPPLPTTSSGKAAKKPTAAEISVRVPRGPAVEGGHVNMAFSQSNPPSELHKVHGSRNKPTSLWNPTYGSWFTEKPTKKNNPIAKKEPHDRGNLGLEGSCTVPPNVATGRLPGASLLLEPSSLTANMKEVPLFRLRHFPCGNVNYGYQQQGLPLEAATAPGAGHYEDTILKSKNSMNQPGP
Summary of the method: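 Kinase binding profiling ran on a commercial (Ambit) competitive binding screen against a panel of 90 kinases. The screen used reducing conditions with 7.5 mM DTT. To withstand the DTT, the bivalent ligand was tested as its amide isostere, with the disulfide replaced. A staurosporine derivative carrying a 3 β-alanine linker was run as the reference compound.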

[2] = target: Phosphatidylinositol 4,5-bisphosphate 3-kinase catalytic subunit gamma isoform (Homo sapiens) (UniProt P48736); assay: Ratio of staurosporine to compound binding affinity to PI3Kgamma in presence of DTT
Chain of Phosphatidylinositol 4,5-bisphosphate 3-kinase catalytic subunit gamma isoform (Homo sapiens) (P48736 whole entry, looked up, canonical isoform): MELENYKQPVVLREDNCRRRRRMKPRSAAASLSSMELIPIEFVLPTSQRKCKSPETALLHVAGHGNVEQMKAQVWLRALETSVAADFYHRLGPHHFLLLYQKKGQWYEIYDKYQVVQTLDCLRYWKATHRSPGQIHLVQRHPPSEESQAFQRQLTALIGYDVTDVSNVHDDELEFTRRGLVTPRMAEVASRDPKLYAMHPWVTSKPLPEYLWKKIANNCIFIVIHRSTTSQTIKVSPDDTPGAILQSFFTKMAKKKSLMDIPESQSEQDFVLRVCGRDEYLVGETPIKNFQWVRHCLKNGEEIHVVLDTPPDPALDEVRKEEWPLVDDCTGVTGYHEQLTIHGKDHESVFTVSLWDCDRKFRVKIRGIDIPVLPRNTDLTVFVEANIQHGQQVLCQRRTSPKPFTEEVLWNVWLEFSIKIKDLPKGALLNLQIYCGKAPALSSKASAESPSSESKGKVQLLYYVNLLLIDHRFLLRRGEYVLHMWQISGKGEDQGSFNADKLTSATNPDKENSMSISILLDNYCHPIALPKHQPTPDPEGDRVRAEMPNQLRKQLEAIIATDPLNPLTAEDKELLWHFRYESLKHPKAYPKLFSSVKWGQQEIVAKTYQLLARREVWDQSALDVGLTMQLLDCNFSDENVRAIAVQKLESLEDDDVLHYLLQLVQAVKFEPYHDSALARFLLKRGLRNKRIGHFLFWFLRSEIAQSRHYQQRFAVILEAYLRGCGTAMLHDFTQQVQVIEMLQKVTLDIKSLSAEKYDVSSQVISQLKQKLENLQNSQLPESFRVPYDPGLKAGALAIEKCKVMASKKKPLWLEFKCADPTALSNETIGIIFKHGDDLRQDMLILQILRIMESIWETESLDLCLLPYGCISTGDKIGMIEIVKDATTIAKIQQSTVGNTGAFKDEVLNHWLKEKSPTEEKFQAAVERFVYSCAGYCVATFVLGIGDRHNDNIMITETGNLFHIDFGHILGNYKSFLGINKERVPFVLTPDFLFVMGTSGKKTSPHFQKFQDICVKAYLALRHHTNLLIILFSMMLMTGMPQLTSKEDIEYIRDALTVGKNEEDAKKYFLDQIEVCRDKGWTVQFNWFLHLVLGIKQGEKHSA

[3] = target: MAP kinase-interacting serine/threonine-protein kinase 2 (Homo sapiens) (UniProt Q9HBH9); assay: Binding affinity to human MKNK2 at 500 nM by cell-based competition binding assay relative to control in presence of DTT
[4] = target: Ephrin type-A receptor 2 (Homo sapiens) (UniProt P29317); assay: Binding affinity to human EPHA2 at 500 nM by cell-based competition binding assay relative to control in presence of DTT
Summary of the method: (§1)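 Commercial (Ambit) competitive kinase-binding panel of 90 kinases measured the binding profile. Run under reducing conditions of 7.5 mM DTT. Binding is expressed relative to control.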

[5] = target: T1, Tyrosine-protein kinase ZAP-70 (Homo sapiens) (UniProt P43403); assay: Binding affinity to human ZAP70 at 500 nM by cell-based competition binding assay relative to control in presence of DTT
T1 sequence (whole entry): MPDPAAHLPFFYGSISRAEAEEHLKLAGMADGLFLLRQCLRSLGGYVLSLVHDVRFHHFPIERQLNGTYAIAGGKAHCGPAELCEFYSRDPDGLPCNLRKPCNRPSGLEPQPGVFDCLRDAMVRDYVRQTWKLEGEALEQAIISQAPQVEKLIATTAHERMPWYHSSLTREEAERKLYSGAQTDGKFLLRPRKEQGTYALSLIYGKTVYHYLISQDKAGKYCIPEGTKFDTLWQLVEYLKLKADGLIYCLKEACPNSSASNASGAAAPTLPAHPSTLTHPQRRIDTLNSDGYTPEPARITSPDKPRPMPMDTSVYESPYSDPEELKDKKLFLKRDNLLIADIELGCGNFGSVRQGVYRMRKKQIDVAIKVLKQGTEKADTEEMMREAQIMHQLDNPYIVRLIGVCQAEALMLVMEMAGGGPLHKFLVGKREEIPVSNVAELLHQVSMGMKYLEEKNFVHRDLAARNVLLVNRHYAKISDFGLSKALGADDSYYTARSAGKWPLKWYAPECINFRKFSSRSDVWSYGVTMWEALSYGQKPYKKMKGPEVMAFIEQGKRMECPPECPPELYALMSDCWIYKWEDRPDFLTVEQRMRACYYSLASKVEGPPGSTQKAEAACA

[6] = target: Insulin-like growth factor 1 receptor (Homo sapiens) (UniProt P08069); assay: Binding affinity to human IGF1R at 200 nM by cell-based competition binding assay relative to control in presence of DTT
Summary of the method: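 Competition binding screen (Ambit) across a panel of 90 kinases, scoring test ligand displacement of each kinase's binding relative to control. The screen ran under reducing conditions with 7.5 mM DTT.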

[7] = target: T2, Serine/threonine-protein kinase DCLK1 (Homo sapiens) (UniProt O15075); assay: Binding affinity to human DCAMKL1 at 200 nM by cell-based competition binding assay relative to control in presence of DTT; summary of the method: as §1
T2 sequence (whole entry): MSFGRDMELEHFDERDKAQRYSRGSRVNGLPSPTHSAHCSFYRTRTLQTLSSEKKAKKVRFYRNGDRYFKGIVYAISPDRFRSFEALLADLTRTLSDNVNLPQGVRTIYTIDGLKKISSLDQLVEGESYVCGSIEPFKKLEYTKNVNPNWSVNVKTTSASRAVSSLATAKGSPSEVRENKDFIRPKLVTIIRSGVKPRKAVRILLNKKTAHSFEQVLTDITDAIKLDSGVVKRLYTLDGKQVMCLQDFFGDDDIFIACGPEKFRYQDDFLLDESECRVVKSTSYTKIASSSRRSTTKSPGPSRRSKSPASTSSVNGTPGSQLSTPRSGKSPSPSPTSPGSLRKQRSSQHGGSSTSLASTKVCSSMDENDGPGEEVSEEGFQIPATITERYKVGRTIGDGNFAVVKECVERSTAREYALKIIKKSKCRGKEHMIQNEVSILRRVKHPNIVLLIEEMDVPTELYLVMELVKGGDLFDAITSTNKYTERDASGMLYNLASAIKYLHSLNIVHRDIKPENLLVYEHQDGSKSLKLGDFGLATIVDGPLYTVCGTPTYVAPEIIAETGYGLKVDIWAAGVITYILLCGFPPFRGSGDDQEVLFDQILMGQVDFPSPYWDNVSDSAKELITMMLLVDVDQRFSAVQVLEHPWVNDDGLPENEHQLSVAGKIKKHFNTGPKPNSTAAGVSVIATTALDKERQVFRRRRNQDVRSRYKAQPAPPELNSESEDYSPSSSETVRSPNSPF

[8] = target: Serine/threonine-protein kinase PAK 4 (Homo sapiens) (UniProt O96013); assay: Binding affinity to human PAK4 at 200 nM by cell-based competition binding assay relative to control in presence of DTT
Chain of Serine/threonine-protein kinase PAK 4 (Homo sapiens) (O96013 whole entry, looked up): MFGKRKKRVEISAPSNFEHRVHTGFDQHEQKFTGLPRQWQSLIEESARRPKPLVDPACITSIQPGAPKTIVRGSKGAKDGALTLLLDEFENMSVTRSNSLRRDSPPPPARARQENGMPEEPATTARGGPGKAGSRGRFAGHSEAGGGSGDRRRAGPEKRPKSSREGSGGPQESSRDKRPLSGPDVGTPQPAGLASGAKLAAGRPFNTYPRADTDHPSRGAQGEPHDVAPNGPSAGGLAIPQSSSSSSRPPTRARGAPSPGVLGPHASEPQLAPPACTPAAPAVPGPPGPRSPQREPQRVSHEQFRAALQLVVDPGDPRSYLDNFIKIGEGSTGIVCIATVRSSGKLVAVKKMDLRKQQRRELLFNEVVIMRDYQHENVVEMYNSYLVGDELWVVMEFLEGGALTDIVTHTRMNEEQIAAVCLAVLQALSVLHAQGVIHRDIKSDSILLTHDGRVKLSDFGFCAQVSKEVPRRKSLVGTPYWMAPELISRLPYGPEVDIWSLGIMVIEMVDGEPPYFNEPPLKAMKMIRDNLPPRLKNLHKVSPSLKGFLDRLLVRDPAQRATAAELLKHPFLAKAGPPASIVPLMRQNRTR

[9] = target: Angiopoietin-1 receptor (Homo sapiens) (UniProt Q02763); assay: Binding affinity to human TIE2 at 200 nM by cell-based competition binding assay relative to control in presence of DTT
Chain of Angiopoietin-1 receptor (Homo sapiens) (Q02763 whole entry): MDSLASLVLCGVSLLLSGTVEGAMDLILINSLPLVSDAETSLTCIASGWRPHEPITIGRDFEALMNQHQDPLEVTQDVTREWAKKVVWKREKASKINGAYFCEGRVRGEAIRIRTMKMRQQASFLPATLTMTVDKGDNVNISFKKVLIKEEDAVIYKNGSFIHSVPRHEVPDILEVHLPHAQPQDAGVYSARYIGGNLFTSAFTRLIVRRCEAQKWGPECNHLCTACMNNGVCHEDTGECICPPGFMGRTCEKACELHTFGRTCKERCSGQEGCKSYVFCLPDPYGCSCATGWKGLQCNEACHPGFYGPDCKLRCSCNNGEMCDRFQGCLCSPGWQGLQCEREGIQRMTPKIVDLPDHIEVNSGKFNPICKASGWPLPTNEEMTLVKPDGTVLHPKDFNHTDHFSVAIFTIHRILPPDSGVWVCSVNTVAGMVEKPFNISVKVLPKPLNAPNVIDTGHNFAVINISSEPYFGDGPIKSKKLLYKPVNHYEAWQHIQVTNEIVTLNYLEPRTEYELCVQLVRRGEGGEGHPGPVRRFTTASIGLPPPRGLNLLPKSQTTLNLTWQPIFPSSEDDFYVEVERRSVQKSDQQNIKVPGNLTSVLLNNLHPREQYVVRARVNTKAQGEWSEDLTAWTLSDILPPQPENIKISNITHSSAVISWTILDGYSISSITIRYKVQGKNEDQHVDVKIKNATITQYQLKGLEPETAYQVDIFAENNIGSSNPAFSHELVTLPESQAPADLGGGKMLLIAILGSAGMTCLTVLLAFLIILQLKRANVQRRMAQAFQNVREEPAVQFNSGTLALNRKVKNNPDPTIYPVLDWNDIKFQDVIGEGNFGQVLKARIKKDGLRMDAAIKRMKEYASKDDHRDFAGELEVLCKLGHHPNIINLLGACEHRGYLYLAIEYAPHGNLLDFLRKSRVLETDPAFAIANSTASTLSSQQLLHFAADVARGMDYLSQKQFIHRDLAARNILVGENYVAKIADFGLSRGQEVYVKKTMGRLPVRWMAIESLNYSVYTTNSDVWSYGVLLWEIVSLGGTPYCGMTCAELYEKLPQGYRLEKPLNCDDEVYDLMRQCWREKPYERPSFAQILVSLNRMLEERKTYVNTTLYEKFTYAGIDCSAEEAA

[10] = target: Mitogen-activated protein kinase 14 (Homo sapiens) (UniProt Q16539); assay: Binding affinity to human p38alpha at 200 nM by cell-based competition binding assay relative to control in presence of DTT
Chain of Mitogen-activated protein kinase 14 (Homo sapiens) (Q16539 whole entry, canonical isoform): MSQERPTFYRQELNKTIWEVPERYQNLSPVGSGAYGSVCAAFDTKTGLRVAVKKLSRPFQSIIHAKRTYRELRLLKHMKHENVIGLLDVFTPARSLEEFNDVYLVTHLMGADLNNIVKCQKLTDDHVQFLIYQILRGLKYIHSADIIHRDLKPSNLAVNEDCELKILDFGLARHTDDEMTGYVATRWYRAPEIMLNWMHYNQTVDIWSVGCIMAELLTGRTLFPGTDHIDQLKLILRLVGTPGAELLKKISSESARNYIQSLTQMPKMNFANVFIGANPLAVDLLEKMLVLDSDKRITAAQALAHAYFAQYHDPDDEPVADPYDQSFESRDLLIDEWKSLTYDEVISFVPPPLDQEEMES

[11] = target: Phosphatidylinositol 4,5-bisphosphate 3-kinase catalytic subunit alpha isoform (Homo sapiens) (UniProt P42336); assay: Binding affinity to human PIK3Calpha at 200 nM by cell-based competition binding assay relative to control in presence of DTT
[12] = target: Serine/threonine-protein kinase PLK1 (Homo sapiens) (UniProt P53350); assay: Binding affinity to human PLK1 at 50 nM by cell-based competition binding assay relative to control in presence of DTT
[13] = target: Phosphatidylinositol 4,5-bisphosphate 3-kinase catalytic subunit gamma isoform (Homo sapiens) (UniProt P48736); assay: Binding affinity to human PIK3Cgamma at 50 nM by cell-based competition binding assay relative to control in presence of DTT
[14] = target: Receptor tyrosine-protein kinase erbB-2 (Homo sapiens) (UniProt P04626); assay: Binding affinity to human ERBB2 at 50 nM by cell-based competition binding assay relative to control in presence of DTT; summary of the method: as §1
[15] = target: Serine/threonine-protein kinase 32C (Homo sapiens) (UniProt Q86UX6); assay: Binding affinity to human YANK3 at 50 nM by cell-based competition binding assay relative to control in presence of DTT
[16] = target: Mitogen-activated protein kinase 14 (Homo sapiens) (UniProt Q16539); assay: Binding affinity to human p38alpha at 50 nM by cell-based competition binding assay relative to control in presence of DTT

Activity [1]: 5.2% | Selectivity ratio [2]: 6 | Activity [3]: 39% | Activity [4]: 80% | Activity [5]: 2.2%
Structure (SMILES): CO[C@@H]1[C@H](N(C)C(=O)CCC(=O)NCCC(=O)NCCC(=O)NCCC(N)=O)C[C@H]2O[C@]1(C)n1c3ccccc3c3c4c(c5c6ccccc6n2c5c31)C(=O)NC4

Activity [6]: 100% | Activity [7]: 100% | Activity [8]: 40% | Activity [9]: 65% | Activity [10]: 89% | Activity [11]: 89%
Structure (SMILES): CO[C@@H]1[C@H](N(C)C(=O)CCC(=O)NCCC(=O)NCCC(=O)NCCC(=O)NCCC(=O)NCCC(=O)NCCC(=O)NCCC(=O)N[C@H]2CSSC[C@@H](C(=O)NCC(N)=O)NC(=O)CNC(=O)[C@H](Cc3ccccc3)NC(=O)[C@H](C(C)C)NC(=O)[C@H](CCCNC(=N)N)NC(=O)[C@H](Cc3ccccc3)NC(=O)[C@H](C(C)C)NC2=O)C[C@H]2O[C@]1(C)n1c3ccccc3c3c4c(c5c6ccccc6n2c5c31)C(=O)NC4 ({Staurosporine-Suc-βAla-βAla-βAla-βAla-βAla-βAla-βAla}-CVFRVFGCG-NH2; disulfide 1-8)

Activity [12]: 100% | Activity [13]: 91% | Activity [14]: 100% | Activity [15]: 100% | Activity [16]: 95%
Structure (SMILES): CO[C@@H]1[C@H](N(C)C(=O)CCC(=O)NCCC(=O)NCCC(=O)NCCC(=O)NCCC(=O)NCCC(=O)NCCC(=O)NCCC(=O)N[C@H]2CNC(=O)C[C@@H](C(N)=O)NC(=O)CNC(=O)[C@H](Cc3ccccc3)NC(=O)[C@H](C(C)C)NC(=O)[C@H](CCCNC(=N)N)NC(=O)[C@H](Cc3ccccc3)NC(=O)[C@H](C(C)C)NC2=O)C[C@H]2O[C@]1(C)n1c3ccccc3c3c4c(c5c6ccccc6n2c5c31)C(=O)NC4 ({Staurosporine-Suc-βAla-βAla-βAla-βAla-βAla-βAla-βAla}-[Dap]VFRVFGD-NH2; lactam 1-8)
